Like-named read-outs stand apart in the source and are kept apart here. Bridge positions count the residues as written; N and C are the ends. Ends that are not written are not given here. Peptide text beside a SMILES is read from it.
How the values were obtained:
ActRIIB-Fc [1] = biological target: T1, ActRIIB-Fc (Homo sapiens, UniProt Q13705); experiment: SPR binding assay, ActRIIB-Fc
T1 sequence (Q13705 19-135): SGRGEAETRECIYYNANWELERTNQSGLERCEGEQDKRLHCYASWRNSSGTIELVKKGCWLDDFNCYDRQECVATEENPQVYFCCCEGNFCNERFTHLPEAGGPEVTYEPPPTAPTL
Summary of the method: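 ActRIIB-Fc immobilized on a CM5 chip by amine coupling to about 3000 RU in PBS/0.01% P20 at 22 °C. Peptide concentration series injected in PBS/0.01% P20/1% DMSO at 75 μL/min: 60 s contact, up to 60 s dissociation. Double-referenced data globally fitted to a 1:1 model for kon and koff, KD = koff/kon. For fast off-rates, KD from a steady-state 1:1 fit.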

ActRIIA-Fc [2] = biological target: T2, ActRIIA-Fc (Homo sapiens, UniProt P27037); experiment: SPR binding assay, ActRIIA-Fc
Summary of the method: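 ActRIIA-Fc amine-coupled to a CM5 chip to about 9000 RU in PBS/0.01% P20 at 22 °C. Peptide concentration series run in PBS/0.01% P20/1% DMSO at 75 μL/min: 60 s association, up to 60 s dissociation. Sensorgrams double-referenced and globally fitted to a 1:1 model, KD = koff/kon. For fast off-rates, KD taken from a 1:1 steady-state fit.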

ActRIIB-Fc [3] = biological target: T1, ActRIIB-Fc; experiment: Plate ELISA, ligand binding of ActRIIB-Fc; conditions: ligand directly coated; HRP anti-human IgG Fc, chemiluminescence
ActRIIA-Fc [4] = biological target: T2, ActRIIA-Fc; experiment: Plate ELISA, ligand binding of ActRIIA-Fc; conditions: ligand directly coated; HRP anti-human IgG Fc, chemiluminescence
Summary of the method: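 Wells coated directly with each ligand overnight at 4 °C, then blocked with 0.5% BSA in PBS for 2 h at room temperature. ActRIIA-Fc added, then washed three times with PBST. Bound Fc protein detected with HRP goat anti-human IgG Fc (5000-fold dilution in 0.5% BSA/PBS) and a chemiluminescence reagent.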

mice = conditions: injection to mice; ref Suragani et al. [9]; cited from earlier work
[5] = biological target: T3, ActRIIB-Fc (extracellular domain of human ActRIIB, activin receptor type-2B, fused to human IgG-Fc) (human, UniProt Q13705 19-135); experiment: SPR
T3 sequence: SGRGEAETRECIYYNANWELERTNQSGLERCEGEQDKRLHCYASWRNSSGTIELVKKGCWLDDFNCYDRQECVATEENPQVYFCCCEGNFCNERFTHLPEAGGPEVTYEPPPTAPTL

[6] = biological target: T3, ActRIIB-Fc (extracellular domain of …); experiment: SPR; remark: listed apart in the source
ActRIIA-Fc [7] = biological target: ActRIIA-Fc (UniProt P27037); experiment: SPR
Chain of ActRIIA-Fc (UniProt P27037) (P27037 20-135): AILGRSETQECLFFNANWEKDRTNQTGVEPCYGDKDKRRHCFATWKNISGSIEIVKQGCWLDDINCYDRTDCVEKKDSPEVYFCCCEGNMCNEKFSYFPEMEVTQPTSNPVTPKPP

ActRIIB-Fc/ActRIIA-Fc = conditions: ref [3]; cited from earlier work

In the case of `CC[C@H](C)[C@@H]1NC(=O)[C@H](CCCNC(=N)N)NC(=O)[C@H](CCCNC(=N)N)NC(=O)[C@H](C(C)C)NC(=O)[C@H](CO)NC(=O)[C@H]([C@@H](C)O)NC(=O)CNC(=O)[C@H](Cc2ccccc2)NC(=O)[C@@H](NC(=O)[C@@H](N)C(C)C)CSSC[C@@H](C(=O)N[C@H](C(=O)O)C(C)C)NC1=O` [AR2mini] (H-VCFGTSVRRICV-OH; disulfide 2-11), the koff (ActRIIB-Fc [1]) is reported as over 0.1 s⁻¹.

With `C[C@@H]1NC(=O)[C@H](CCCNC(=N)N)NC(=O)[C@H]([C@@H](C)O)NC(=O)[C@@H](NC(=O)[C@H](CCC(N)=O)NC(=O)[C@H](Cc2ccccc2)NC(=O)[C@@H]2CCCN2)CSSC[C@@H](C(=O)N[C@H](C(=O)N[C@@H](CCCCN)C(=O)N[C@@H](CO)C(=O)O)[C@@H](C)O)NC(=O)[C@H](Cc2ccc(O)cc2)NC(=O)[C@H](Cc2ccc(O)cc2)NC(=O)[C@H](Cc2c[nH]c3ccccc23)NC(=O)CNC(=O)[C@H](CC(=O)O)NC(=O)[C@H](CCCNC(=N)N)NC1=O` [AR8] (H-PFQCTRARDGWYYCTKS-OH; disulfide 4-14) the koff (ActRIIB-Fc [1]) was over 0.1 s⁻¹.

In the case of `CC(C)C[C@@H]1NC(=O)[C@H]([C@@H](C)O)NC(=O)[C@H](CCCCN)NC(=O)[C@@H]2CCCN2C(=O)[C@H](Cc2c[nH]c3ccccc23)NC(=O)[C@@H](NC(=O)[C@H](CCCCN)NC(=O)[C@H](Cc2ccc(O)cc2)NC(=O)[C@@H](N)Cc2c[nH]cn2)CSSC[C@@H](C(=O)N[C@@H](Cc2c[nH]c3ccccc23)C(=O)N[C@@H](CC(N)=O)C(=O)N[C@@H](Cc2c[nH]cn2)C(=O)O)NC(=O)[C@H](CCCCN)NC(=O)[C@H](Cc2ccccc2)NC1=O` [AR9] (H-HYKCWPKTLFKCWNH-OH; disulfide 4-12), the koff (ActRIIB-Fc [1]) is reported as 0.049 s⁻¹ and the Kd (ActRIIA-Fc [2]) is reported as over 100 µM.

In the case of “GDF11: growth differentiation factor 11, R&D Systems (1958-GD)”, the “binding to ActRIIB-Fc (plate ELISA), in words” value (“binding to ActRIIB-Fc” for short) (ActRIIB-Fc [3]) is given as “binds to activin A, MSTN, and GDF11 in a concentration-dependent manner”, the “binding to ActRIIA-Fc (plate ELISA), in words” value (from here on “binding to ActRIIA-Fc”) (ActRIIA-Fc [4]) is given as “binds to activin A and GDF11” and the “anemia, in words” value (mice) is given as “causes anemia”.

In the case of “MSTN: recombinant mature human MSTN (myostatin), ActRIIB ligand”, the “binding to ActRIIB-Fc” value (ActRIIB-Fc [3]) is reported as “binds to activin A, MSTN, and GDF11 in a concentration-dependent manner” and the “binding to ActRIIA-Fc” value (ActRIIA-Fc [4]) is reported as “but not MSTN”.

With “activin A: ActRIIB ligand, purchased from R&D Systems (338-AC)” the “binding to ActRIIB-Fc” value (ActRIIB-Fc [3]) was “binds to activin A, MSTN, and GDF11 in a concentration-dependent manner” and the “binding to ActRIIA-Fc” value (ActRIIA-Fc [4]) was “binds to activin A and GDF11”.

For HYKCWPKTLFKCWNH-OH (disulfide 4-12 (inferred)) [AR9], the Kd [5] was 0.86 µM.

Molecule PFQCTRARDGWYYCTKS-OH (disulfide 4-14 (inferred)) [AR8] has a Kd [6] of 3.6 µM and a Kd (ActRIIA-Fc [7]) of 18 µM.

In the case of VCDGTSVPRICV-OH (disulfide 2-11 (inferred)) [AR2mut], the Kd [5] is reported as over 100 µM.

VCFGTSVRRICV-OH (disulfide 2-11 (inferred)) [AR2mini] gave a Kd [5] of 1.8 µM and a Kd (ActRIIA-Fc [7]) of 19 µM.

B1: BMP9: bone morphogenetic protein 9, R&D Systems (3209-BP) (protein, UniProt Q9UK05 320-429, looked up)
Growth/differentiation factor …: SAGAGSHCQKTSLRVNFEDIGWDSWIIAPKEYEAYECKGGCFFPLADDVTPTKHAIVQTLVHLKFPTKVGKACCVPTKLSPISVLYKDDMGVPTLKYHYEGMSVAECGCR
For B1, the “PPI with ActRIIB-Fc/ActRIIA-Fc, in words” value (ActRIIB-Fc/ActRIIA-Fc) is listed as “have been previously reported”.
